Data published in ChEMBL document CHEMBL4373656, “A MedChem toolbox for cereblon-directed PROTACs” (Medchemcomm, 2019).
Active and inactive are the calls of the source. No cut-off for these calls is given here. *1 amine or outer side, *2 acyl side, *3 side chain or, on linkers, in order; H or OH if unused. Where a SMILES comes first, the peptide text is derived from it. The star is where a group is joined. X1 = O=C1CCC(N2C(=O)c3cccc(NCCCOCCCCOCCCN*)c3C2=O)C(=O)N1; Suc = O=C(CCC(=O)[*:2])[*:1]

Experiments:
[1] = molecular target: T1, Cereblon/Ikaros (Homo sapiens) (UniProt Q96SW2+Q13422); assay: Protac activity at CRBN/ IKZF1 in human MM1S cells assessed as CRBN degradation at 100 nM to 1 uM after 16 hrs by Western blot analysis; assay type: cell-based
Procedure, shortened: (§1)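 MM1S multiple myeloma cells were exposed to each compound for 16 h at the indicated concentrations, including 100 nM and 1 μM. Lysates were analysed by western blot for CRBN and for the neo-substrate IKZF1.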

[2] = molecular target: T1, Cereblon/Ikaros (Homo sapiens); assay: Protac activity at CRBN/ IKZF1 in human MM1S cells assessed as IKZF1 degradation by measuring IKZF1/tubulin ratio at 0.1 uM after 16 hrs by Western blot analysis relative to tubulin; assay type: cell-based; parameters: unit not given here; procedure, shortened: as §1
[3] = molecular target: T1, Cereblon/Ikaros (Homo sapiens); assay: Protac activity at CRBN/ IKZF1 in human MM1S cells assessed as Bax protein expression at 0.1 to 10 uM after 16 hrs by Western blot analysis relative to tubulin; assay type: cell-based
MM1.S = assay: Antiproliferative activity against human MM1S cells at 1 nM to 10 uM after 4 hrs by CellTiter-Glo assay; assay type: functional, cell-based
[4] = molecular target: T1, Cereblon/Ikaros (Homo sapiens); assay: Protac activity at CRBN/ IKZF1 in human MM1S cells assessed as reduction in IKZF1 degradation at 0.001 to 0.01 uM after 16 hrs by Western blot analysis; assay type: cell-based

Row | SMILES | Activity [1] | Ratio [2] | Activity [3] | Activity [4] | Activity (MM1.S)
1 | CSCC[C@H](NC(=O)[C@@H]1CCCN1C(=O)[C@@H](NC(=O)CCC(=O)NCCCOCCCCOCCCNc1cccc2c1C(=O)N(C1CCC(=O)NC1=O)C2=O)C(C)C)C(=O)N[C@@H](CC(C)C)C(=O)N[C@@H](CCCCN)C(=O)O (stereo not given in full) ({X1-Suc}-VPMLK-OH) | – | – | inactive | – | –
2 | O=C(CC12CC3CC(CC(C3)C1)C2)NCCOCCOCCNc1cccc2c1C(=O)N(C1CCC(=O)NC1=O)C2=O (stereo not given) | inactive | 7.1 | – | Active | Active
3 | O=C1CCC(N2C(=O)c3cccc(NCCOCCOCCNc4cccc5c4C(=O)N(C4CCC(=O)NC4=O)C5=O)c3C2=O)C(=O)N1 (stereo not given) | – | 79 | – | – | –
4 | Cc1ncsc1-c1ccc(CNC(=O)[C@@H]2C[C@@H](O)CN2C(=O)[C@@H](NC(=O)CCCCOCCCCCOCCCCCCNc2cccc3c2C(=O)N(C2CCC(=O)NC2=O)C3=O)C(C)(C)C)cc1 (stereo not given in full) | – | 99 | – | – | –

Further lines, with some results ahead:

Row | Activity [1] | Ratio [2] | Activity [3] | Activity [4] | SMILES | Activity (MM1.S)
5 | inactive | 24 | – | – | O=C(CC12CC3CC(CC(C3)C1)C2)NCCCOCCOCCOCCCNc1cccc2c1C(=O)N(C1CCC(=O)NC1=O)C2=O (stereo not given) | –
6 | inactive | 15 | – | – | O=C(CC12CC3CC(CC(C3)C1)C2)NCCCOCCOCCCNc1cccc2c1C(=O)N(C1CCC(=O)NC1=O)C2=O (stereo not given) | –
7 | inactive | 30 | – | – | O=C(CC12CC3CC(CC(C3)C1)C2)NCCCOCCCCOCCCNc1cccc2c1C(=O)N(C1CCC(=O)NC1=O)C2=O (stereo not given) | –
8 | inactive | 16 | – | – | O=C(CC12CC3CC(CC(C3)C1)C2)NCCOCCOCCOCCNc1cccc2c1C(=O)N(C1CCC(=O)NC1=O)C2=O (stereo not given) | –
